Measured values from PMC6220894 (Food and chemical toxicology : an international journal …, 2018).
Like-named read-outs stand apart in the source and are kept apart here.

Legend:
[1] = system: cryopreserved human hepatocytes; test: Cytotoxicity; format: cell-based; settings: 72 hours
How it was run: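 Cryopreserved hepatocytes from three donors (1 male, 2 female, Caucasian, 43–59 y) were thawed, plated at 0.15 million cells/well on collagen-coated plates at 37°C in 5% CO2, medium-changed after 2–4 h attachment, and recovered overnight. Cells were exposed to 0.3, 3 or 30 µM test compound or 0.1% DMSO vehicle for 72 h, with medium renewed daily. MTS conversion to formazan was then read, in triplicate.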

[2] = system: Salmonella typhimurium TA 1537; test: Ames bacterial reverse mutation assay, plate incorporation method; format: cell-based
[3] = system: Salmonella typhimurium TA 100; format: cell-based; settings: plate incorporation
[4] = system: Salmonella typhimurium TA 102; test: Ames bacterial reverse mutation assay, plate incorporation method; format: cell-based
[5] = system: Salmonella typhimurium TA 1535; format: cell-based; settings: pre-incubation
[6] = system: Salmonella typhimurium TA 1537; test: Ames bacterial reverse mutation assay, pre-incubation method; format: cell-based
[7] = system: Salmonella typhimurium TA 98; test: as above; format: cell-based
[8] = system: CYP3A4; test: CYP mRNA induction in human hepatocytes; format: in vitro ADME; settings: 0.3, 3, 30 µM; 72 hours; 3 donors
[9] = system: CYP1A2 or CYP3A4; test: CYP mRNA induction in human hepatocytes, isoform not given; format: in vitro ADME; settings: 0.3 µM; one donor; isoform not stated
[10] = molecular target: hERG (Homo sapiens, UniProt Q12809); format: cell-based
[11] = Red blood cell distribution in whole blood; format: in vitro ADME; settings: male, Sprague-Dawley, rat, whole blood (EDTA)
[12] = Stability in rabbit plasma; format: in vitro ADME
[13] = In vitro metabolism in cryopreserved hepatocytes; format: in vitro ADME; settings: rat hepatocytes; 25 µM; 4 hours
[14] = In vitro metabolism in cryopreserved hepatocytes; format: in vitro ADME; settings: rabbit hepatocytes; 25 µM; 4 hours
[15] = In vitro metabolism in cryopreserved hepatocytes; format: in vitro ADME; settings: human hepatocytes; 25 µM; 4 hours
[16] = system: plasma protein; settings: human plasma, mean ± SE
[17] = ref Davies et al., 2002; Zagol-Ikapitte et al., 2010a; cited from earlier work
[18] = system: hypertension; settings: mice; ref Wu et al., 2016; cited from earlier work
[19] = in vitro; settings: both, human, plasma (pooled), pH 7.4
[20] = +S9, 0.05 mg/plate as printed (third dose row)
[21] = −S9, 0.05 mg/plate as printed (third dose row)

Chain of hERG (Q12809 whole entry): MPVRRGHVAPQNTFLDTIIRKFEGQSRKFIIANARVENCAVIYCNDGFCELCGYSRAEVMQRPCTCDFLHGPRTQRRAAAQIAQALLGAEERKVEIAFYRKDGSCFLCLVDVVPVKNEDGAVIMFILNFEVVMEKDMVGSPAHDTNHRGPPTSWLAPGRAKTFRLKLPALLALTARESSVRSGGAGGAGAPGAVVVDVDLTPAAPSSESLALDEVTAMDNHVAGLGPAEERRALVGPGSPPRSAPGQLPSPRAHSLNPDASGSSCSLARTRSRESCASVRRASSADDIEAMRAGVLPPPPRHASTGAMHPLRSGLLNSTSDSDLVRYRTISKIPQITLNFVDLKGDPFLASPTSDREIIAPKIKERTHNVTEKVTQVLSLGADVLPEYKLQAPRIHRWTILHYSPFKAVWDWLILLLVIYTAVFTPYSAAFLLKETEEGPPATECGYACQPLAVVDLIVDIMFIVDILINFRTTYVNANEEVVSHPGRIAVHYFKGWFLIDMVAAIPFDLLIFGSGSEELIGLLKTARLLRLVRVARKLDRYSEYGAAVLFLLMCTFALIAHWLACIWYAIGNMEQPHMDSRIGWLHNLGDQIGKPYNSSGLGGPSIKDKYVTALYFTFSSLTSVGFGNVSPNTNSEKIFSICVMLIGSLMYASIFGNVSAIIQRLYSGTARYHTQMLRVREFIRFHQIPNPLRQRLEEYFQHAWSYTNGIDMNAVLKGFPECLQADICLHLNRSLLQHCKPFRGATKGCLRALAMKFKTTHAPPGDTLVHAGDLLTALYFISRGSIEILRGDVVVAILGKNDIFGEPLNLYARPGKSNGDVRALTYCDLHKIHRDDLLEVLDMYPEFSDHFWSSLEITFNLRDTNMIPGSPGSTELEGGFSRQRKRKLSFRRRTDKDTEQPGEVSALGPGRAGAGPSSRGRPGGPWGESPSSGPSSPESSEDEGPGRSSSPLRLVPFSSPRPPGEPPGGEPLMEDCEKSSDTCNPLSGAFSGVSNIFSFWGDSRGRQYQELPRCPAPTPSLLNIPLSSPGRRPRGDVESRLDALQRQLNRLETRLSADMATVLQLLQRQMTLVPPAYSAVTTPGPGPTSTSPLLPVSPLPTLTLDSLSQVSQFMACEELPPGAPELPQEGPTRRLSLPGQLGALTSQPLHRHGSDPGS

Structure (SMILES): CC(=O)O.NCc1ccccc1O [2-HOBA, 2-Hydroxybenzylamine acetate]
- % formazan absorbance relative to vehicle ([1]; all concentrations (0.3, 3, 30 µM), any donor): ≥ 94%
- Formazan absorbance ([1]; donor 1, 0.3 µM): 0.82
- Formazan absorbance (% of vehicle) ([1]; donor 1, 0.3 µM): 117 % of vehicle
- Formazan absorbance ([1]; donor 1, 3 µM): 0.81
- Formazan absorbance (% of vehicle) ([1]; donor 1, 3 µM): 115 % of vehicle
- Formazan absorbance ([1]; donor 1, 30 µM): 0.75
- Formazan absorbance (% of vehicle) ([1]; donor 1, 30 µM): 107 % of vehicle
- Formazan absorbance ([1]; donor 2, 0.3 µM): 0.37
- Formazan absorbance (% of vehicle) ([1]; donor 2, 0.3 µM): 94 % of vehicle
- Formazan absorbance ([1]; donor 2, 3 µM): 0.38
- Formazan absorbance (% of vehicle) ([1]; donor 2, 3 µM): 96 % of vehicle
- Formazan absorbance ([1]; donor 2, 30 µM): 0.39
- Formazan absorbance (% of vehicle) ([1]; donor 2, 30 µM): 100 % of vehicle
- Formazan absorbance ([1]; donor 3, 0.3 µM): 0.64
- Formazan absorbance (% of vehicle) ([1]; donor 3, 0.3 µM): 99 % of vehicle
- Formazan absorbance ([1]; donor 3, 3 µM): 0.66
- Formazan absorbance (% of vehicle) ([1]; donor 3, 3 µM): 102 % of vehicle
- Formazan absorbance ([1]; donor 3, 30 µM): 0.67
- Formazan absorbance (% of vehicle) ([1]; donor 3, 30 µM): 104 % of vehicle
- Formazan absorbance ([1]; mean of 3 donors, 0.3 µM): 0.61
- Formazan absorbance (% of vehicle) ([1]; mean of 3 donors, 0.3 µM): 103 % of vehicle
- Formazan absorbance ([1]; mean of 3 donors, 3 µM): 0.62
- Formazan absorbance (% of vehicle) ([1]; mean of 3 donors, 3 µM): 104 % of vehicle
- Formazan absorbance ([1]; mean of 3 donors, 30 µM): 0.61
- Formazan absorbance (% of vehicle) ([1]; mean of 3 donors, 30 µM): 103 % of vehicle
- Mean plate counts (revertant colonies) ([2]; +S9, 0.05 mg/plate): 6.3±0.6
- Mean plate counts (revertant colonies) [2, 20]: 6.3±0.6
- Mean plate counts (revertant colonies) ([2]; +S9, 0.15 mg/plate): 6.3±1.5
- Mean plate counts (revertant colonies) ([2]; +S9, 1.5 mg/plate): 6.0±1.0
- Mean plate counts (revertant colonies) ([2]; +S9, 5 mg/plate): 6.3±1.5
- Change in revertant colony counts vs negative control (mutagenicity) ([2]; +S9 and −S9, all dose levels): No changes in revertant colony counts were observed
- Mean plate counts (revertant colonies) ([2]; −S9, 0.05 mg/plate): 5.0±1.0
- Mean plate counts (revertant colonies) [2, 21]: 5.3±0.6
- Mean plate counts (revertant colonies) ([2]; −S9, 0.15 mg/plate): 5.0±0.0
- Mean plate counts (revertant colonies) ([2]; −S9, 1.5 mg/plate): 5.7±1.2
- Mean plate counts (revertant colonies) ([2]; −S9, 5 mg/plate): 6.0±1.0
- Mean plate counts (revertant colonies) ([3]; +S9, 0.05 mg/plate): 106.3±1.5
- Mean plate counts (revertant colonies) [3, 20]: 96.3±5.1
- Mean plate counts (revertant colonies) ([3]; +S9, 0.15 mg/plate): 104.7±8.1
- Mean plate counts (revertant colonies) ([3]; +S9, 1.5 mg/plate): 106.7±6.1
- Mean plate counts (revertant colonies) ([3]; +S9, 5 mg/plate): 101.3±4.2
- Change in revertant colony counts vs negative control (mutagenicity) ([3]; +S9 and −S9, all dose levels): No changes in revertant colony counts were observed
- Mean plate counts (revertant colonies) ([3]; −S9, 0.05 mg/plate): 90.3±1.5
- Mean plate counts (revertant colonies) [3, 21]: 100.0±9.2
- Mean plate counts (revertant colonies) ([3]; −S9, 0.15 mg/plate): 105.3±8.3
- Mean plate counts (revertant colonies) ([3]; −S9, 1.5 mg/plate): 101.3±3.2
- Mean plate counts (revertant colonies) ([3]; −S9, 5 mg/plate): 100.7±2.1
- Mean plate counts (revertant colonies) ([4]; +S9, 0.05 mg/plate): 302.7±11.4
- Mean plate counts (revertant colonies) [4, 20]: 323.3±61.2
- Mean plate counts (revertant colonies) ([4]; +S9, 0.15 mg/plate): 296.7±27.2
- Mean plate counts (revertant colonies) ([4]; +S9, 1.5 mg/plate): 293.3±24.2
- Mean plate counts (revertant colonies) ([4]; +S9, 5 mg/plate): 282.7±19.0
- Change in revertant colony counts vs negative control (mutagenicity) ([4]; +S9 and −S9, all dose levels): No changes in revertant colony counts were observed
- Mean plate counts (revertant colonies) ([4]; −S9, 0.05 mg/plate): 292.7±6.4
- Mean plate counts (revertant colonies) [4, 21]: 279.3±14.2
- Mean plate counts (revertant colonies) ([4]; −S9, 0.15 mg/plate): 287.3±24.0
- Mean plate counts (revertant colonies) ([4]; −S9, 1.5 mg/plate): 297.3±6.4
- Mean plate counts (revertant colonies) ([4]; −S9, 5 mg/plate): 328.0±63.2
- Mean plate counts (revertant colonies) ([5]; +S9, 0.05 mg/plate): 12.0±2.0
- Mean plate counts (revertant colonies) ([5]; +S9, 0.15 mg/plate): 12.0±1.0
- Mean plate counts (revertant colonies) ([5]; +S9, 0.5 mg/plate): 14.3±2.1
- Mean plate counts (revertant colonies) ([5]; +S9, 1.5 mg/plate): 12.3±0.6
- Mean plate counts (revertant colonies) ([5]; +S9, 5 mg/plate): 11.7±2.1
- Change in revertant colony counts vs negative control (mutagenicity) ([5]; +S9 and −S9, all dose levels): No changes in revertant colony counts were observed
- Mean plate counts (revertant colonies) ([5]; −S9, 0.05 mg/plate): 12.7±1.5
- Mean plate counts (revertant colonies) [5, 21]: 12.0±1.0
- Mean plate counts (revertant colonies) ([5]; −S9, 0.15 mg/plate): 11.7±1.5
- Mean plate counts (revertant colonies) ([5]; −S9, 1.5 mg/plate): 11.3±1.5
- Mean plate counts (revertant colonies) ([5]; −S9, 5 mg/plate): 12.0±1.7
- Mean plate counts (revertant colonies) ([6]; +S9, 0.05 mg/plate): 6.7±0.6
- Mean plate counts (revertant colonies) ([6]; +S9, 0.15 mg/plate): 7.3±1.2
- Mean plate counts (revertant colonies) ([6]; +S9, 0.5 mg/plate): 8.0±1.0
- Mean plate counts (revertant colonies) ([6]; +S9, 1.5 mg/plate): 7.0±1.0
- Mean plate counts (revertant colonies) ([6]; +S9, 5 mg/plate): 6.3±1.5
- Change in revertant colony counts vs negative control (mutagenicity) ([6]; +S9 and −S9, all dose levels): No changes in revertant colony counts were observed
- Mean plate counts (revertant colonies) ([6]; −S9, 0.05 mg/plate): 6.7±0.6
- Mean plate counts (revertant colonies) [6, 21]: 7.0±0.0
- Mean plate counts (revertant colonies) ([6]; −S9, 0.15 mg/plate): 6.0±1.0
- Mean plate counts (revertant colonies) ([6]; −S9, 1.5 mg/plate): 6.0±1.0
- Mean plate counts (revertant colonies) ([6]; −S9, 5 mg/plate): 6.3±1.2
- Mean plate counts (revertant colonies) ([7]; +S9, 0.05 mg/plate): 25.7±3.1
- Mean plate counts (revertant colonies) ([7]; +S9, 0.15 mg/plate): 23.7±2.5
- Mean plate counts (revertant colonies) ([7]; +S9, 0.5 mg/plate): 24.3±2.1
- Mean plate counts (revertant colonies) ([7]; +S9, 1.5 mg/plate): 25.7±3.1
- Mean plate counts (revertant colonies) ([7]; +S9, 5 mg/plate): 22.3±3.2
- Change in revertant colony counts vs negative control (mutagenicity) ([7]; +S9 and −S9, all dose levels): No changes in revertant colony counts were observed
- Mean plate counts (revertant colonies) ([7]; −S9, 0.05 mg/plate): 20.0±1.0
- Mean plate counts (revertant colonies) [7, 21]: 20.7±2.1
- Mean plate counts (revertant colonies) ([7]; −S9, 0.15 mg/plate): 16.7±1.5
- Mean plate counts (revertant colonies) ([7]; −S9, 1.5 mg/plate): 22.3±3.2
- Mean plate counts (revertant colonies) ([7]; −S9, 5 mg/plate): 23.0±1.0
- CYP3A4 mRNA induction (concentration-dependent >2-fold increase) [8]: no evidence of mRNA induction
- percent induction relative to positive control induction level [9]: less than 5 % of positive control
- IC50 [10]: > 100 µM
- Inhibition of hERG current ([10]; 0.1 µM): no inhibition
- Inhibition of hERG current ([10]; 1 µM, mean ± SE): 3.0 ± 0.5 % inhibition
- Inhibition of hERG current ([10]; 10 µM, mean ± SE): 9.7 ± 1.8 % inhibition
- Inhibition of hERG current ([10]; 100 µM, mean ± SE): 29.1 ± 1.3 % inhibition
- Kp at 2 h, 1 µM [11]: 0.72 ± 0.1
- Kp at 2 h, 10 µM [11]: 0.78
- blood plasma ratio at 2 h, 1 µM [11]: 0.87 ± 0.05
- blood plasma ratio at 2 h, 10 µM [11]: 0.9
- fraction metabolized ([12]; within 30 min): more than 60%
- fraction metabolized ([12]; within 2 hours): nearly all
- principle metabolites observed [13]: salicylic acid (M1) and the glycoside conjugate metabolite of 2-HOBA
- principle metabolites observed [14]: salicylic acid (M1) and the glycoside conjugate metabolite of 2-HOBA
- principle metabolites observed [15]: salicylic acid (M1) and the glycoside conjugate metabolite of 2-HOBA
- fb (bound fraction) ([16]; 1 µM): 0.079 ± 0.023
- fb (bound fraction) ([16]; 10 µM): 0.140 ± 0.022
- γKA scavenging rate relative to the rate of formation of γKA protein adducts [17]: 980 fold
- hypertension [18]: improved hypertension
- fraction unbound at 4 h, 1 µM [19]: 0.921 ± 0.024
- fraction unbound at 4 h, 10 µM [19]: 0.86
